Bioassay records deposited in PubChem by Sanford-Burnham Center for Chemical Genomics.
PMI activator: phosphomannose isomerase (human) activation; purified human PMI, coupled resazurin fluorescence, 20 min; stronger effect = higher value; 1 = vehicle control, 0 substrate-free wells; P34949; AID 1214; activation factor at 20 µM; 190,000 compounds, 0.005% hits;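 active = activation factor of 2 or more at 20 µM, relative to plate controls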
Target sequence (P34949 whole entry, looked up): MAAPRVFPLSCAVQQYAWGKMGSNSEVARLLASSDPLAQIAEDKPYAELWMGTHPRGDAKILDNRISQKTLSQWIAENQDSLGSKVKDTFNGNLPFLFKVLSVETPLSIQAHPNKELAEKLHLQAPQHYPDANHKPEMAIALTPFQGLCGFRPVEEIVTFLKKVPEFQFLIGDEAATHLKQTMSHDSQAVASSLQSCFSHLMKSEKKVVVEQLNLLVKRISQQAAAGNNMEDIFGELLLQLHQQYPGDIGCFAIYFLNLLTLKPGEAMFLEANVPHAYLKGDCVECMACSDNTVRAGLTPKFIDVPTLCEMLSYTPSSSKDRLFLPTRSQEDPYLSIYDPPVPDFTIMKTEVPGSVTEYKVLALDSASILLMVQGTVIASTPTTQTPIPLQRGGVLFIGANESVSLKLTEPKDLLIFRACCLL
PMI act hi M6P: increases human PMI activity with near-saturating mannose 6-phosphate; coupled PMI enzyme assay, resazurin fluorescence, 20 min; stronger effect = higher value; 1 = untreated enzyme, 0 = substrate-free blank; activation factor at 20 µM; P34949; 190,000 compounds, 0.34% hits;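 active = activation factor of 2 or more at 20 µM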
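test system = human PMI in coupled enzyme assay | medium = HEPES-buffered pH 7.4 with magnesium and detergent | also added = 1.0 mM mannose-6-phosphate substrate with 0.22 mM NADP+ | compound = 20 µM single dose | times = 20 min incubation at room temperature | measured by = resorufin fluorescence (Ex 544/Em 590 nm) from resazurin via diaphorase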
G6PDH CS: L. mesenteroides G6PDH inhibition counter-screen; Purified L. mesenteroides G6PDH, diaphorase/resazurin coupled fluorescence, 45 min; inhibition, % at 5 µM; 200,000 compounds, 0.12% hits; in the data active = inhibition above about 50%
Diaphorase inh: counter-screen for diaphorase-based assays: diaphorase inhibitors and chemical oxidizers. diaphorase resazurin-to-resorufin fluorescence, NADH, 16 min; bacterial (C. kluyveri) enzyme, not human. inhibition, % at 20 µM. 190,000 compounds, 0.69% hits. AID 1217;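 active = primary screen inhibition at 20 µM above a set limit, cut at about 50% in these data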;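 note: plate controls were DMSO with full reaction for no effect and wells lacking NADH for full effect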
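System: Diaphorase enzyme from Clostridium kluyveri | Amount: Enzyme working solution with 0.14 U/mL diaphorase | Benchmarks: No-NADH positive control and DMSO neutral control | Signal: Fluorescence of resorufin formed from resazurin, Ex 544/Em 590 nm | Schedule: 16-min room-temperature incubation before reading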
Diaph act CS: counter-screen for diaphorase-based assays: diaphorase activators and chemical reducers; Diaphorase/resazurin coupled assay, resorufin fluorescence, 16 min; stronger effect = higher value; 1 = vehicle wells, 0 = NADH-free wells; activation factor at 20 µM; 190,000 compounds, 0.005% hits;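 active = diaphorase activity raised at least twofold by the compound at 20 µM; inactive = activation factor below 2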
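Test system: Clostridium kluyveri diaphorase, purified enzyme. Buffer or medium: 50 mM HEPES pH 7.4 buffer plus MgCl2 and Tween 20. Also added: 0.114 mM NADH and 0.1 mM resazurin, final amounts. Dosing: compound 20 µM once, DMSO 1%. Schedule: 16 min enzyme reaction, ambient temperature. Detection: fluorescence of resorufin, 544 nm excitation, 590 nm emission.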
* marks the source's active call; other numbers are inactive results. Shown are actives, neighbours in structure and some others; about 1.1% of the full set was active somewhere.

CNS(=O)(=O)c1ccc(NC(=O)c2cncc(Br)c2)cc1 was read as PMI activator 1.1, PMI act hi M6P 1.1, G6PDH CS 5, Diaphorase inh 3 and Diaph act CS 1.
For Cc1ccc(NC(=O)CC(=O)NCCN2CCOCC2)cc1 the results were PMI activator 0.9, PMI act hi M6P 0.9, G6PDH CS 0, Diaphorase inh 6 and Diaph act CS 0.9.
`CCOC(=O)C1=C(O)/C(=C\c2ccc(OC)c(OC)c2)N=C1C` gave PMI activator 1, PMI act hi M6P 0.8, G6PDH CS 0, Diaphorase inh 9 and Diaph act CS 0.9.
Screening Cc1c(C)n(C)c2ccc(C(=O)Nc3cccc4ccccc34)cc12 returned PMI activator 0.8, PMI act hi M6P 0.7, G6PDH CS 4, Diaphorase inh 15 and Diaph act CS 0.9.
COc1ccc(NC(=O)CC2(CC(=O)O)CCCC2)cn1 was read as PMI activator 1.1, PMI act hi M6P 0.9, G6PDH CS 7, Diaphorase inh 1 and Diaph act CS 1.
`Oc1ccc(/C=N\Nc2cc(N3CCOCC3)nc(N3CCOCC3)n2)c(O)c1` gave PMI activator 0.7, PMI act hi M6P 0.4, G6PDH CS 38, Diaphorase inh 35 and Diaph act CS 0.7.
Cc1cccnc1NCc1ccc(O)c2ncccc12 was read as PMI activator 0.5, PMI act hi M6P 0.4, G6PDH CS 25, Diaphorase inh 77* and Diaph act CS 0.2.
`Cc1nnc(C)n1/N=C/c1cc(Br)cc(Br)c1O` gave PMI activator 1, PMI act hi M6P 1.2, G6PDH CS 8, Diaphorase inh 15 and Diaph act CS 0.9.
Screening CC(C)(C)CN1CCNC(=O)C1CC(=O)NCCc1ccccc1F (stereo not drawn) returned PMI activator 1, PMI act hi M6P 0.8, G6PDH CS 14, Diaphorase inh 13 and Diaph act CS 0.9.
COc1cc(CN2CCC(C(=O)NC3CCCC3)CC2)cc(OC)c1O was read as PMI activator 0.6, PMI act hi M6P 0.4, G6PDH CS 53*, Diaphorase inh 46 and Diaph act CS 0.5.
For Cn1c(=O)c2c(-c3ccccc3F)c3c(nc2n(C)c1=O)-c1ccccc1C3O (stereo not drawn) the results were PMI activator 1.8, PMI act hi M6P 2.1*, G6PDH CS 3, Diaphorase inh 0 and Diaph act CS 1.
For O=C(CCc1ccccc1)NC(=S)Nc1ccccc1Br the results were PMI activator 0.8, PMI act hi M6P 0.9, G6PDH CS 1, Diaphorase inh 22 and Diaph act CS 0.8.
`CO/N=C/c1ccc(Oc2ccc([N+](=O)[O-])cc2[N+](=O)[O-])c(OC)c1` gave PMI activator 1, PMI act hi M6P 1, G6PDH CS 10, Diaphorase inh 9 and Diaph act CS 0.9.
`CCOc1ccccc1NC(=O)c1c(NC(=O)CCC(=O)O)sc2c1CCCCC2` gave PMI activator 1.6, PMI act hi M6P 2.1*, G6PDH CS 7, Diaphorase inh 15 and Diaph act CS 0.8.
Screening O=C(NC1CCCC1)c1sc(=S)n2c1[nH]c(=O)c1ccccc12 returned PMI activator 1, PMI act hi M6P 0.9, G6PDH CS 10, Diaphorase inh 61* and Diaph act CS 0.4.
CCOc1ccc2[nH]c(=O)c(C(c3nnnn3CC3CCCO3)N3CCc4ccccc4C3)cc2c1 (stereo not drawn) was read as PMI activator 1.2, PMI act hi M6P 0.9, G6PDH CS 14, Diaphorase inh 59* and Diaph act CS 0.4.
CN(C)c1ccc(NC2=C(Cl)C(=O)c3ccccc3C2=O)cc1 was read as PMI activator 0.7, PMI act hi M6P 0.5, G6PDH CS 51*, Diaphorase inh 27 and Diaph act CS 0.7.
For N#Cc1c(N)n[nH]c1-c1cc2c([nH]1)CCCC2 the results were PMI activator 0.9, PMI act hi M6P 0.8, G6PDH CS 3, Diaphorase inh 24 and Diaph act CS 0.8.
For O=S(=O)(Cc1ccccc1)c1cnc2ccccc2n1 the results were PMI activator 0.9, PMI act hi M6P 0.9, G6PDH CS 4, Diaphorase inh 12 and Diaph act CS 0.9.
